Experimental findings from ChEMBL document CHEMBL1212762, “In vivo activity of ceftobiprole in murine skin infections due to Staphylococcus aureus and Pseudomonas aeruginosa” (Antimicrob Agents Chemother, 2010) are described below.

Each structure is given as a SMILES string.

Data set [1] relates to Staphylococcus aureus. Description: Antimicrobial activity against methicillin-susceptible Staphylococcus aureus Smith OC 4172 infected immunocompetent SKH1 mouse assessed as lesion volume at 25 mg/kg/day, sc measured after 48 hrs postinfection (reference value: 1181 mm3). The note with it: route subcutaneous.
A further data set concerns Pseudomonas aeruginosa. Description: Antimicrobial activity against Pseudomonas aeruginosa OC 4351 infected in immunocompromized SKH1 mouse assessed as log change in bacterial colony forming units at 25 mg/kg/day, sc. The data set is classed as functional. The note with it: route subcutaneous. An outline of the steps: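 Female SKH1 hairless mice made neutropenic with ip cyclophosphamide (150 mg/kg 5 days and 100 mg/kg 1 day before infection). 0.2 ml s.c. Cytodex bead (0.1% vol/vol) inoculum in BHI: OC 4351 left flank, OC 4354 right flank. Drug s.c. at 1, 3, 25, 27 h postinfection. Killed at 48 h; skin homogenised in saline, plated on TSA 18 h 37°C; Δlog CFU/g versus inoculum. 5 mice/dose, run twice.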

The test system of data set [2] is Staphylococcus aureus. As to the kind of experiment: Antimicrobial activity against methicillin-susceptible Staphylococcus aureus Smith OC 4172 infected immunocompetent SKH1 mouse assessed as lesion volume at 100 mg/kg/day, sc measured after 48 hrs postinfection (reference value: 1181 mm3). The note with it: route subcutaneous.
The test system of the next data set is Plasma. As to the kind of experiment: fAUC (0-infinity) in immunocompetent SKH1 mouse plasma at 50 mg/kg, sc. The format is ADME, organism-based. The note with it: in vivo. Also noted: dose 50 mg/kg, route subcutaneous. An outline of the steps:
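Female SKH1 hairless mice, immunocompetent or cyclophosphamide-neutropenic, infected s.c. with MRSA OC 8525 or P. aeruginosa OC 4354 on the Cytodex beads (left flank), sterile beads on the right. Single dose 24 h later: s.c. at the nape, or linezolid 50 mg/kg oral. Plasma and skin (DMSO homogenate) sampled over time, HPLC with diode array.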

As to `Nc1nc(/C(=N/O)C(=O)N[C@@H]2C(=O)N3C(C(=O)O)=C(/C=C4\CCN([C@@H]5CCNC5)C4=O)CS[C@H]23)ns1` [CEFTOBIPROLE], the values for the Activity in the data set with Staphylococcus aureus [1] and with Staphylococcus aureus [2] were 640 mm3 and 555 mm3, respectively. Moreover, the deltalog10CFU in the data set on Pseudomonas aeruginosa was -0.9. This molecule also had a fAUC in the data set on Plasma of 2336 µg·min/mL.
